Among the data in ChEMBL document CHEMBL5038580 (J Med Chem, 2022) are CC50, Activity and IC50 values, retold here.

Data set [1] has as its system Huh-7. Description: Cytotoxicity against human Huh7 cells incubated for 48 hrs by CCK-8 assay. The format is functional. The method, boiled down:
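Huh-7 cells (100 μL at 1 × 10^5 cells/mL) were preincubated 12 h at 37 °C, 5% CO2. Serially diluted peptide was added for 48 h, with a no-peptide blank and a Triton X-100 positive control. CCK-8 was added for 2 h and absorbance read at 450 nm. Three independent experiments, mean ± SD.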
(In general: Formazan colour is commonly taken as a measure of viable cells.)

In data set [2] the test system is Mus musculus. Description: Antiviral activity against MERS-COV infected in BALB/c mouse at 0.023 mmol/kg, iv measured upto 12 hrs. The settings on record: time hrs <=12. Type of data set: functional, organism-based. Put shortly:
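Peptide in PBS (pH 7.4) was given at 0.023 mmol/kg i.v. to three male BALB/c mice aged 8 weeks. Sera were tested in a 2 h S-mediated fusion assay with Huh-7 target cells. The serum dilution giving 50% fusion inhibition was calculated. Significance by Student's t test.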

Data set [3] can be described thus: in vitro. The settings on record: human, RD cells.
Data set [4] has as its system SARS-CoV-2. As to the kind of experiment: Antiviral activity against SARS-CoV-2 transfected in 293T cells assessed as inhibition of viral S protein mediated membrane fusion to 293T/ACE2 cells at 20 uM incubated for 24 hrs by fluorescence microscopy analysis. Type of data set: functional, organism-based. The settings on record: Severe acute respiratory syndrome coronavirus 2, HEK-293T. Put shortly:
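Single-concentration screen at 20 μM. Effector 293T cells expressing S/EGFP (10^4) were added to ACE2-293T target cells (10^5/well) and co-incubated at 37 °C for 24 h. Fusion was scored by fluorescence microscopy from counts of fused and unfused cells.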

Data set [5] concerns Human coronavirus OC43. Description: Antiviral activity against HCoV-OC43 assessed as reduction in viral infection preincubated for 30 mins followed by RD cells addition and measured after 3 days by CCK-8 assay. The format is functional. The conditions noted are these: Betacoronavirus 1, OC43, RD. The method, boiled down:
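HCoV-OC43 (100 TCID50) was mixed with diluted peptides for 30 min at 37 °C, then added to RD cells. After 3 days, cytopathic effect was read by CCK-8. Three independent experiments, mean ± SD.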

The subject of data set [6] is Human coronavirus OC43. As to the kind of experiment: Antiviral activity against HCoV-OC43 assessed as inhibition of viral S-protein mediated cell-cell fusion in Huh7 cells preincubated for 30 mins followed by cell addition and measured after 24 hrs. The format is functional, cell-based. The conditions noted are these: Betacoronavirus 1, OC43, Huh-7. Put shortly: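 Effector HEK293T cells were transfected with an OC43 spike/GFP plasmid and harvested after 36 h. They were preincubated with diluted peptides at 37 °C for 30 min, then co-incubated with Huh-7 target cells in the presence of trypsin for 24 h. Inhibition was calculated from counts of fused and unfused cells. Three independent experiments, mean ± SD.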

Data set [7] deals with Human immunodeficiency virus 1. As to the kind of experiment: Antiviral activity against HIV 1 25710-2 subtype C assessed as inhibition of viral entry preincubated for 30 min followed by U87-CD4-[…] positive cells addition and culture medium replacement after 12 hrs post infection and measured after 48 hrs by luciferase assay. The format is functional, organism-based. The conditions noted are these: Human immunodeficiency virus 1, 25710-2 subtype C. The method, boiled down: (§1)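 U87 CD4+ CCR5+ cells (1 × 10^4/well) were seeded and grown for 12 h at 37 °C, 5% CO2. Diluted peptides were mixed with pseudovirus for 30 min at 37 °C and then put on the cells. Medium was replaced 12 h post-infection. Cells were lysed 48 h later and luciferase was read. Three independent experiments, mean ± SD.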

Data set [8] deals with Human immunodeficiency virus 1. Description: Antiviral activity against HIV 1 JRFL subtype B assessed as inhibition of viral entry preincubated for 30 min followed by U87-CD4-[…] positive cells addition and culture medium replacement after 12 hrs post infection and measured after 48 hrs by luciferase assay. The format is functional, organism-based. The conditions noted are these: Human immunodeficiency virus 1, JRFL subtype B. Put shortly: as §1

Data set [9] relates to Human immunodeficiency virus 1. As to the kind of experiment: Antiviral activity against HIV 1 BaL(R5) incubated overnight by ELISA analysis. The conditions noted are these: Human immunodeficiency virus 1, BaL(R5). The format is functional, organism-based. Put shortly: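 Peptides were diluted in FBS-free RPMI 1640 and mixed with 100 TCID50 HIV-1 BaL. CEMx174 5.25 M7 cells (10^4) were added and cultured overnight at 37 °C, then medium was changed to RPMI/10% FBS. After 6 more days, supernatants were lysed with 5% Triton X-100 and p24 was measured by ELISA. IC50 calculated from three independent experiments.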
In general terms: ELISA stands for enzyme-linked immunosorbent assay.

The subject of data set [10] is Human immunodeficiency virus 1. As to the kind of experiment: Antiviral activity against HIV-1 IIIB assessed as inhibition of HIV-1 Env mediated cell-cell fusion in MT-2 cells preincubated for 30 mins followed by cell addition and measured after 2 hrs by calcein AM staining based fluorescence microscopy. The format is functional, organism-based. The settings on record: Human immunodeficiency virus 1, IIIB, MT2. The method, boiled down:
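H9/HIV-1 IIIB cells were labelled with Calcein AM for 30 min at 37 °C, washed, and resuspended in RPMI/10% FBS. They were incubated with diluted peptides for 30 min at 37 °C. MT-2 cells (1 × 10^5) were then added and cultured for 2 h at 37 °C. Fused cells were counted by fluorescence microscopy and IC50 was calculated. Three independent experiments.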

For data set [11], the system named is Human immunodeficiency virus 1. As to the kind of experiment: Antiviral activity against HIV 1 IIIB([…]) incubated overnight by ELISA analysis. Type of data set: functional, organism-based. The method, boiled down: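 Peptides were diluted in FBS-free RPMI 1640 and mixed with 100 TCID50 HIV-1 IIIB. MT-2 cells (10^4) were added and cultured overnight at 37 °C, then medium was changed to RPMI/10% FBS. After 3 more days, supernatants were lysed with 5% Triton X-100 and p24 was measured by ELISA. IC50 calculated from three independent experiments.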

For data set [12], the system named is SARS-CoV-2. As to the kind of experiment: Antiviral activity against SARS-CoV-2 transfected in 293T cells assessed as inhibition of viral S protein mediated membrane fusion to 293T/ACE2 cells incubated for 24 hrs by fluorescence microscopy analysis. Type of data set: functional, organism-based, HEK293T. The settings on record: Severe acute respiratory syndrome coronavirus 2, HEK-293T. The method, boiled down:
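Effector 293T cells were transfected with an S/EGFP plasmid for 48 h and collected in FBS-free DMEM. ACE2-293T target cells (10^5/well) were plated 6–8 h before fusion. Effector cells (10^4) were added with graded peptide dilutions and co-incubated at 37 °C for 24 h. Percent inhibition was calculated from fused and unfused cell counts under fluorescence microscopy.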

Data set [13] can be described thus: in vitro. The settings on record: human, MT2 cells.

In general, CC50 refers to the concentration that lowers cell viability or growth by half. A lower CC50 goes with greater toxicity to the cells. As usually defined, the IC50 is the midpoint of a concentration-inhibition curve.

Calls of active or inactive are those of the source. No cut-off for these calls is given here. Residues, ends and D or L forms follow the SMILES beside them.

`CC[C@H](C)[C@H](NC(=O)[C@H](Cc1ccc(O)cc1)NC(=O)[C@H](CO)NC(=O)[C@H](CCC(=O)O)NC(=O)[C@H](CCC(=O)O)NC(=O)[C@H](CC(C)C)NC(=O)[C@H](CCCCN)NC(=O)[C@H](CCCCN)NC(=O)[C@@H](NC(=O)[C@@H](NC(=O)[C@H](CCC(=O)O)NC(=O)[C@H](CCC(=O)O)NC(=O)[C@H](CC(C)C)NC(=O)[C@H](CCCCN)NC(=O)[C@H](CCCCN)NC(=O)[C@H](CCSC)NC(=O)[C@H](CCC(=O)O)NC(=O)[C@H](Cc1ccc(O)cc1)NC(=O)[C@H](CCC(=O)O)NC(=O)[C@H](CC(C)C)NC(=O)[C@H](CC(=O)O)NC(=O)[C@H](CC(C)C)NC(=O)[C@H](CC(C)C)NC(=O)[C@@H](NC(=O)[C@@H](NC(=O)[C@H](CC(N)=O)NC(=O)[C@@H](NC(=O)[C@H](CCC(N)=O)NC(=O)[C@@H](NC(=O)[C@H](CC(C)C)NC(=O)[C@H](CO)NC(C)=O)[C@@H](C)O)[C@@H](C)CC)[C@@H](C)O)[C@@H](C)O)C(C)C)C(C)C)C(=O)N[C@@H](CC(=O)O)C(=O)N[C@@H](CC(C)C)C(=O)N[C@@H](CCCCN)C(=O)N[C@@H](CCC(=O)O)C(=O)N[C@@H](CC(C)C)C(N)=O` came in with a half-maximal cytotoxic concentration (CC50) in data set [1] above 50 µM. In addition, the result in data set [2] was Active.

Consider `CC[C@H](C)[C@H](NC(=O)[C@H](C)NC(=O)[C@H](CCC(=O)O)NC(=O)[C@H](CCC(=O)O)NC(=O)[C@H](CC(C)C)NC(=O)[C@H](CCCCN)NC(=O)[C@H](CCCCN)NC(=O)[C@H](CCSC)NC(=O)[C@H](CCC(=O)O)NC(=O)[C@H](Cc1ccc(O)cc1)NC(=O)[C@H](CCC(=O)O)NC(=O)[C@H](CC(C)C)NC(=O)[C@H](CC(=O)O)NC(=O)[C@H](CC(C)C)NC(=O)[C@H](Cc1ccccc1)NC(=O)[C@@H](NC(=O)[C@@H](NC(=O)[C@H](CC(N)=O)NC(=O)[C@@H](NC(=O)[C@H](CCC(N)=O)NC(=O)[C@H](CC(=O)O)NC(=O)[C@H](CC(C)C)NC(=O)[C@H](CO)NC(C)=O)[C@@H](C)CC)C(C)C)[C@@H](C)O)C(=O)N[C@@H](CCCCN)C(=O)N[C@@H](CCCCN)C(=O)N[C@@H](CC(C)C)C(=O)N[C@@H](CCC(=O)O)C(=O)N[C@@H](CCC(=O)O)C(=O)N[C@@H](CO)C(=O)N[C@@H](Cc1ccc(O)cc1)C(=O)N[C@H](C(=O)N[C@@H](CC(=O)O)C(=O)N[C@@H](CC(C)C)C(=O)N[C@@H](CCCCN)C(=O)N[C@@H](CCC(=O)O)C(=O)N[C@@H](CC(C)C)C(N)=O)[C@@H](C)CC`, for which the CC50 at 48 h in data set [3] was above 40 µM. Moreover, the outcome in data set [4] was Active. For the same molecule, the IC50 in [5] worked out at 0.97 µM; in data set [6], 0.28 µM.

Regarding `CC[C@H](C)[C@H](NC(C)=O)C(=O)N[C@@H](CCC(=O)O)C(=O)N[C@@H](CCC(=O)O)C(=O)N[C@H](C(=O)N[C@H](C(=O)N[C@@H](CCCCN)C(=O)N[C@@H](CCCCN)C(=O)N[C@H](C(=O)N[C@@H](Cc1c[nH]cn1)C(=O)N[C@@H](Cc1c[nH]cn1)C(=O)N[C@H](C(=O)N[C@@H](CCC(=O)O)C(=O)N[C@@H](CCCNC(=N)N)C(=O)N[C@@H](C)C(=O)N[C@H](C(=O)N[C@@H](CCC(=O)O)C(=O)N[C@@H](C)C(=O)N[C@@H](CCC(N)=O)C(=O)N[C@@H](CCC(N)=O)C(=O)N[C@@H](CCCCN)C(=O)N[C@@H](CC(C)C)C(=O)N[C@@H](CC(C)C)C(=O)N[C@@H](CCC(N)=O)C(=O)N[C@@H](CC(C)C)C(=O)N[C@H](C(=O)N[C@H](C(=O)N[C@@H](Cc1c[nH]c2ccccc12)C(=O)NCC(=O)N[C@H](C(=O)N[C@@H](CCCCN)C(=O)N[C@@H](CCC(N)=O)C(=O)N[C@@H](CC(C)C)C(=O)N[C@@H](CCC(N)=O)C(=O)N[C@@H](C)C(=O)N[C@@H](CCCNC(=N)N)C(=O)N[C@H](C(=O)N[C@@H](CC(C)C)C(N)=O)[C@@H](C)CC)[C@@H](C)CC)C(C)C)[C@@H](C)O)[C@@H](C)CC)[C@@H](C)CC)[C@@H](C)CC)C(C)C)[C@@H](C)CC` (Ac-IEEIVKKIHHIERAIEAQQKLLQLTVWGIKQLQARIL-NH2), the IC50 was 0.298 µM in data set [7]; above 20 µM in data set [5]; above 20 µM in [6]; 0.353 µM in [8]; 0.176 µM in data set [9]; 0.472 µM in [10]. Moreover, the half-maximal inhibitory concentration (IC50) was 0.0185 µM in data set [11] and above 20 µM in data set [12].

enfuvirtide: the IC50 in [7] was 0.0115 µM; in data set [8], 0.00786 µM; in data set [9], 0.00158 µM; in [10], 0.024 µM; in data set [11] it was 0.0178 µM. This molecule also yielded a CC50 at 48 h in data set [13] above 10 µM.
